Source: PubChem BioAssay
Compounds with a hit are over-represented: about 1.5% of the library has one in this group of screens.
TbMetRS inhib – blocks T. brucei methionyl-tRNA synthetase activity | purified T. brucei MetRS, ATP depletion, Kinase-Glo luminescence | inhibition, % at 11.9 µM | 360,000 tested, 0.4% active;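 active means inhibition above a per-plate cutoff of the control wells' mean inhibition plus 3 SD, cut at about 5.5% in these data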;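 further: 0% = DMSO wells median and 100% = median of wells with control inhibitor compound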
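Dosing: 11.9 µM compound single dose, 0.9% DMSO; Assay system: purified T. brucei MetRS enzyme; Measured by: Kinase-Glo luciferase luminescence reporting remaining unconsumed ATP; Schedule: 15 min plus 2 h at 25 °C.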
proCasp7 act – counter-screen: procaspase-7 (human) activation; P55210; recombinant procaspase-7, Ac-DEVD-pNA absorbance 405 nm; D23A/D198A/D206A triple mutant, cannot self-cleave; scale: DMSO 0, 5 µM enzyme 100; activation, % at 8.5 µM; 330,000 tested, 0.093% active; AID 463210;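 active means percent activation above the screen-wide mean plus 3 SD, cut at about 25% in these data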
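Assay system: Uncleavable procaspase-7 mutant enzyme | Input: 2 µM procaspase-7 mutant as dispensed | Timing: 1 h compound preincubation, 2 h substrate cleavage, 25 °C | Repeats: One well per compound | Control set: DMSO wells as 0%, DMSO with 5 µM added PC-7 as 100% | Technique: Epi-absorbance of released pNA at 405 nm, two timepoints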
procasp3 activ – procaspase-3 (human) activation; P42574; recombinant procaspase-3 D3A, Ac-DEVD-pNA absorbance 405 nm; activation, % at 8.5 µM; 330,000 tested, 0.11% active;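 active means activation above the mean of all tested compounds plus 3 SD, cut at about 21% in these data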;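 further: 0% = DMSO alone and 100% = DMSO wells spiked with extra 5 µM PC-3 D3A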
Target sequence (P42574 whole entry D9A/D28A/D175A): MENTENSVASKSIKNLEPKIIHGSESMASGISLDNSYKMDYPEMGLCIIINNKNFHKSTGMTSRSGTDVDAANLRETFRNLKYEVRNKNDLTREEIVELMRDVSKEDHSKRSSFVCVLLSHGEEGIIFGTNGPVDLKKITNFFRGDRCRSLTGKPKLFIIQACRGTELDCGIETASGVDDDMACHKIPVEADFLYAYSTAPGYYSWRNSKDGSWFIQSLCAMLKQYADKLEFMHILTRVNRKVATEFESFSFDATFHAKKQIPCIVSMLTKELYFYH
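Assay system – Procaspase-3 D3A mutant · Benchmarks – DMSO low control, extra-enzyme high control · Technique – 405 nm absorbance of p-nitroaniline, reads at 0 and 120 min · Doses – 8.5 µM nominal · Measure – % activation between DMSO and enzyme-spiked controls · Also added – Ac-DEVD-pNA chromogenic peptide substrate · Schedule – 1 h compound preincubation, 2 h substrate hydrolysis at 25 °C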
MsrA inhibitor – inhibits bovine methionine sulfoxide reductase A. 360,000 tested, 0.75% active. AID 651718. purified bovine MsrA, absorbance read-out. inhibition, % at 15.5 µM; in the data active means inhibition above about 4.5%;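 further: 0% = vehicle wells with enzyme and 100% = reference inhibitor wells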
bovine MsrA act – activators of bovine methionine sulfoxide reductase A. AID 602163. activation, % at 10.6 µM. purified bovine MsrA, absorbance read-out. 360,000 tested, 0.3% active; in the data active means activation above about 7.5%;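 further: 0% = vehicle and 100% = reference activator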
PC3 dual counter – activates human procaspase-3, dual activator counter-screen. shares compounds with proCasp7 act. recombinant PC-3 D3A, Ac-DEVD-pNA absorbance 405 nm; aspartates 9, 28, 175 changed to alanine; 100% = enzyme control. activation, % at 8.5 µM. 290 tested, under 10 active;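 active means mean percent activation across triplicates above a set limit taken from the earlier primary procaspase-3 screen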;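 further: 0% = DMSO wells and 100% = DMSO wells with 5 µM added PC-3 D3A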
PC7 dual conf – activates human procaspase-7, confirming dual procaspase activators. AID 493115. shares compounds with proCasp7 act. activation, % at 8.5 µM. 290 tested, under 10 active. recombinant procaspase-7, Ac-DEVD-pNA absorbance 405 nm; D23A/D198A/D206A mutant that cannot self-cleave;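 active means mean activation above a set limit carried over from the earlier primary screen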;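 further: 0% = DMSO only and 100% = DMSO with added 5 µM PC-7 enzyme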
* = called active by the depositor; nt = no result shown.

SMILES	TbMetRS inhib	proCasp7 act	procasp3 activ	MsrA inhibitor	bovine MsrA act	PC3 dual counter	PC7 dual conf
O=C1OC(c2cccs2)=N/C1=C/c1ccc(-c2cccc(C(=O)O)c2)o1	0	nt	nt	4	-5	nt	nt
CC(C)[C@H](NC(=O)C1CC1)C(=O)N1CCC[C@H]1C(=O)NCCc1ccccc1Cl	nt	nt	nt	0	nt	nt	nt
Cc1cccc(C2=NN(c3ccc(Br)cc3)[C@@H](C(=O)N3CCOC3=O)[C@@H]2c2ccc(F)cc2)c1	0	26*	35*	2	-1	-29	-35
COC(=O)c1cc2c(c3c4ccccc4n(S(=O)(=O)c4ccccc4)c13)C(=O)N(C)C2	nt	nt	nt	1	nt	nt	nt
COc1ccc(S(=O)(=O)N2CCN(C(=O)COc3ccc(C)c(C)c3)CC2)cc1OC	-1	39*	-2	0	-5	1	-2
O=c1[nH]c(N/N=C/c2ccccc2)nc2ccccc12	-1	38*	32*	0	-8	-28	-28
COc1ccc2sc(-c3ccc(SC)cc3)c(C#CC(C)(C)O)c2c1	0	-5	-1	2	-7	nt	nt
C[C@@H]1CN([C@H](C)CO)C(=O)c2cc(Br)cnc2O[C@H]1CN(C)Cc1ccccc1F	nt	nt	nt	1	nt	nt	nt
O=c1[nH]c(N/N=C\c2ccc3c(c2)OCO3)nc2ccccc12	1	28*	24*	3	-3	1	-3
O=C(NCc1ccccc1)[C@H]1CCCN1C(=O)[C@H]1CCCN1C(=O)c1ccc(OC(F)(F)F)cc1	nt	nt	nt	1	nt	nt	nt
COc1ccc(-c2cc(C(=O)OC3CCOC3=O)c3ccccc3n2)cc1OC (centres undefined)	0	28*	27*	4	4	15	10
Cc1cc(N2C(=O)C(=O)/C(=C(/O)c3ccccc3)C2c2cccs2)no1 (centres undefined)	0	-23	-8	1	-5	nt	nt
Oc1ccc(C2=NN(c3ccccc3)C(c3ccc(F)cc3)C2)cc1 (centres undefined)	1	36*	20	1	1	-30	-35
CO/N=C/NC(=O)NOCc1ncc(C(F)(F)F)cc1Cl	0	4	-1	0	1	nt	nt
COC(=O)N1C[C@H](Oc2cccc3ccccc23)[C@H]2C[C@@H]1c1ccccc1O2	nt	nt	nt	-1	nt	nt	nt
CCO[C@H]1OC(C(=O)NCc2nc3ccccc3[nH]2)=C[C@@H](C)[C@@H]1CCCO	2	1	5	-1	-4	nt	nt
Cc1nnc(NC(=O)c2c(-c3ccccc3)noc2C)s1	0	26*	5	1	0	1	-1
C=CCN=C1NC(c2cccc(Cl)c2)C(C(=O)OC)=C(C)N1Cc1ccc(C(F)(F)F)cc1 (centres undefined)	nt	nt	nt	0	nt	nt	nt
OC[C@@H]1[C@@H](c2ccccc2)C(c2ccccc2)=NN1c1ccccc1	0	31*	17	0	-2	-30	-36
Cc1c(CC(=O)N2CCN(C(=O)C3COc4ccccc4O3)CC2)c(=O)oc2cc(O)ccc12 (centres undefined)	0	30*	24*	3	-5	-28	-34
O=C(Nc1cc(Cl)ccc1-n1cncn1)c1cc(F)cc(F)c1	-1	-7	7	-2	-3	nt	nt
COc1ccc(NC(=O)OC[C@@H]2CSCCS(=O)(=O)N2)cc1	nt	nt	nt	2	nt	nt	nt
O=C(c1cc2c(s1)-c1ccccc1OC2)N1CCc2ccccc2C1	0	27*	12	1	0	3	2
COCc1nnc(NC(=O)CCSc2ccccc2)s1	0	27*	1	1	-1	4	0
COc1ccc(C2C3=C(CC(C)(C)CC3=O)Nc3c2c(=O)[nH]c(=O)n3Cc2ccccc2)cc1OC (centres undefined)	-1	26*	12	3	0	-27	-34
O=C(NCc1ccccc1)[C@@H]1CCCN1C(=O)[C@H]1CCCN1C(=O)c1ccccc1Cl	nt	nt	nt	-1	nt	nt	nt
N#Cc1c(N)n(C2CCCCC2)c2nc3ccccc3nc12	-1	62*	13	2	-7	-29	-36
O=C(N[C@@H](Cc1cccnc1)C(=O)N1CCC[C@H]1C(=O)NC1CCCC1)C1CCCC1	nt	nt	nt	-1	nt	nt	nt
